This is an account of results in PubChem BioAssay AID504825 (Southern Research Specialized Biocontainment Screening …, 2011).

The experiment relates to HEp-2 viability, luminescence (CellTiter-Glo). The experiment can be described thus: viability of uninfected HEp-2 host cells – cell-based, synthesized compounds, set 10, cytotoxicity control for RSV antiviral project, dose response (AID 504825). Put shortly:
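Controls: Cell-only wells, 100% reference | Assay system: Uninfected HEp-2 human cells, compound cytotoxicity | Input: 10,595 HEp-2 cells per well | Measured by: CellTiter-Glo luminescence | Repeats: Triplicate | Buffer or medium: DMEM/F12 | Schedule: 6 d compound exposure, 37 °C | Evaluation: % viability and CC50, 4-parameter fit | Dosing: 8-point twofold dilution series, 0.5% DMSO final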

Broadly, the CC50 is the concentration that lowers cell viability or growth by half. `COc1ccc(C)c(NC(=O)[C@@H]2CCCN2S(=O)(=O)c2cccc3cccnc23)c1`: the CC50 was 47.7 µM. On to `Cc1ccc(NC(=O)[C@@H]2CCCN2S(=O)(=O)c2cccc3cccnc23)c(C)c1`, for which the CC50 was 29 µM. Turning to `Cc1cc(NC(=O)[C@@H]2CCCN2S(=O)(=O)c2cccc3cccnc23)n(C(C)(C)C)n1`, the CC50 is 55.1 µM.
